Data taken from ChEMBL document CHEMBL3259659, “Polyisoprenylated methylated protein methyl esterase: a putative biomarker and therapeutic target for pancreatic cancer” (Eur J Med Chem, 2014).
Calls of active or inactive are those of the source. No cut-off for these calls is given here.

What was measured:
[1] = (§1) Cytotoxicity against human BxPC3 cells after 48 hrs by fluorescence assay; type: functional, cell-based; settings: BXPC-3, 48 h
Summary of the method: (§2)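 Cells from ATCC, kept at 37°C in 5% CO2 to about 80% confluence, trypsinized and plated at 1×10^4 cells/well in medium with 5% FBS. Treated with PCAIs 0–20 μM for 48 h. Viability by resazurin (0.02% in Dulbecco PBS, 20 μL added), fluorescence read after 2 h at ex 560/em 590 nm. EC50 by nonlinear regression of concentration-response.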

BXPC-3 [2] = experiment: as §1; type: functional, cell-based; summary of the method: as §2
Homo sapiens = species: Homo sapiens; experiment: (§3) Inhibition of PMPMEase (unknown origin) using RD-PNB as substrate incubated for 15 mins prior to substrate addition measured after 2 hrs by RP-HPLC analysis
Summary of the method: (§4)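 Enzyme (1 μg) preincubated 15 min with inhibitor (1–1000 μM, dissolved in water), then RD-PNB (1 mM, in DMSO) added. Incubated 2 h at 37°C in 100 mM Tris-HCl pH 7.4, stopped with methanol, centrifuged. Supernatant analysed by RP-HPLC with UV detection at 260 nm. IC50 by nonlinear regression; Ki derived from previously reported RD-PNB kinetics.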

[3] = as §3; set-up: species or system Homo sapiens; summary of the method: as §4
[4] = Lipophilicity, log D of the compound; type: physicochemical; settings: octanol/water
MIA PaCa-2 [5] = experiment: (§5) Cytotoxicity against human MIAPaCa2 cells harboring K-Ras mutant oncogene after 48 hrs by fluorescence assay; type: functional, cell-based; summary of the method: as §2
[6] = as §5; type: functional, cell-based; settings: MIA PaCa-2, 48 h; summary of the method: as §2
BXPC-3 [7] = experiment: Cytotoxicity against human BxPC3 cells at 20 uM after 24 to 72 hrs by fluorescence assay; type: functional, cell-based
Summary of the method: (§6)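 Same viability method: cells plated at 1×10^4 cells/well in 5% FBS medium, exposed to 20 μM PCAI for 24, 48 and 72 h. Resazurin (0.02% in Dulbecco PBS) added, fluorescence ex 560/em 590 nm read 2 h later.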

MIA PaCa-2 [8] = experiment: Cytotoxicity against human MIAPaCa2 cells harboring K-Ras mutant oncogene at 20 uM after 24 to 72 hrs by fluorescence assay; type: functional, cell-based; summary of the method: as §6
MIA PaCa-2 [9] = experiment: Induction of apoptosis in human MIAPaCa2 cells harboring K-Ras mutant oncogene assessed as early apoptotic cells at 2 uM after 48 hrs by acridine orange/ethidium bromide staining-based fluorescence microscopy; type: functional, cell-based
Summary of the method: (§7)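 5×10^4 MIA PaCa-2 cells cultured in chamber slide wells and treated 48 h at 0.5, 1 and 2 μM in 5% FBS. Stained with acridine orange/ethidium bromide (10 μg/mL). Imaged by fluorescence microscopy (x40 objective, 480/30 nm excitation). Green intact nuclei scored as viable; bright green fragmented nuclei as early apoptotic; orange-red condensed nuclei as apoptotic.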

MIA PaCa-2 [10] = experiment: Induction of apoptosis in human MIAPaCa2 cells harboring K-Ras mutant oncogene at 0.5 to 2 uM after 48 hrs by acridine orange/ethidium bromide staining-based fluorescence microscopy; type: functional, cell-based; summary of the method: as §7
MIA PaCa-2 [11] = experiment: Induction of apoptosis in human MIAPaCa2 cells harboring K-Ras mutant oncogene assessed as viable cells at 1 uM after 48 hrs by acridine orange/ethidium bromide staining-based fluorescence microscopy; type: functional, cell-based; summary of the method: as §7

Row | Compound | Activity (Homo sapiens) | Ki [3] [µM] | logD [4] | EC50 [1] [µM] | Activity (BXPC-3 [2]) | Activity (MIA PaCa-2 [5]) | EC50 [6] [µM] | Activity (BXPC-3 [7]) | Activity (MIA PaCa-2 [8]) | Activity (MIA PaCa-2 [9]) | Activity (MIA PaCa-2 [10]) | Activity (MIA PaCa-2 [11])
1 | CC(C)=CCC/C(C)=C/CC/C(C)=C/CSC[C@H](NC(=O)CCCCCN1CCCC1)C(=O)NC1CC1 | Dose-dependent effect | 17.5 | 3.15 | > 20 | Dose-dependent effect | Dose-dependent effect | > 20 | – | – | – | – | –
2 | CC(C)=CCC/C(C)=C/CC/C(C)=C/CSC[C@H](NC(=O)CCCCCN1CCCC1)C(=O)NC1CCCCCCC1 | Dose-dependent effect | 11.9 | 5.37 | 4 | Dose-dependent effect | Dose-dependent effect | 1.9 | – | – | – | – | –
3 | CC(C)=CCC/C(C)=C/CC/C(C)=C/CSC[C@H](NC(=O)CCCCCN1CCN(C)CC1)C(=O)N1CCCCC1 | Dose-dependent effect | 13 | 4.27 | 8.8 | Dose-dependent effect | Dose-dependent effect | 14.3 | – | – | – | – | –
4 | CC(C)=CCC/C(C)=C/CC/C(C)=C/CSc1ccccc1C(N)=O | – | – | 6.03 | > 20 | – | – | > 20 | inactive | inactive | – | – | –
5 | CC(C)=CCC/C(C)=C/CC/C(C)=C/CSC[C@H](NC(=O)CCCCCN1CCN(C)CC1)C(=O)NC1CC1 | Dose-dependent effect | 13.8 | 3.66 | 6.3 | Dose-dependent effect | Dose-dependent effect | 10.4 | – | – | – | – | –
6 | CC(C)=CCC/C(C)=C/CC/C(C)=C/CSC[C@H](NC(=O)CCCCCN1CCN(C)CC1)C(=O)NC1CCCCC1 | Dose-dependent effect | 16.9 | 4.99 | 12 | Dose-dependent effect | Dose-dependent effect | 5.9 | – | – | – | – | –
7 | CC(C)=CCC/C(C)=C/CC/C(C)=C/CSC[C@H](NC(=O)CCCCCN1CCCC1)C(=O)NC1CCCCCC1 | Dose-dependent effect | 11.6 | 4.93 | 5.8 | Dose-dependent effect | Dose-dependent effect | 6.8 | – | – | – | – | –
8 | CC(C)=CCC/C(C)=C/CC/C(C)=C/CSC[C@H](NC(=O)CCCCCN1CCCC1)C(=O)N1CCCC1 | Dose-dependent effect | 9.7 | 3.31 | 6.5 | Dose-dependent effect | Dose-dependent effect | 10.8 | – | – | – | – | –
9 | CC(C)=CCC/C(C)=C/CC/C(C)=C/CSC[C@H](NC(=O)CCCCCN1CCCC1)C(=O)NC1CCCC1 | Dose-dependent effect | 3.7 | 4.04 | 6.8 | Dose-dependent effect | Dose-dependent effect | 3.2 | – | – | – | – | –
10 | CC(C)=CCC/C(C)=C/CC/C(C)=C/CSc1ccccc1C(=O)O [SALIRASIB] | – | – | 3.43 | > 20 | – | – | > 20 | inactive | inactive | – | – | –

Continued by falling Ki [3], values first:

Row | Activity (Homo sapiens) | Ki [3] [µM] | logD [4] | Compound | EC50 [1] [µM] | Activity (BXPC-3 [2]) | Activity (MIA PaCa-2 [5]) | EC50 [6] [µM] | Activity (BXPC-3 [7]) | Activity (MIA PaCa-2 [8]) | Activity (MIA PaCa-2 [9]) | Activity (MIA PaCa-2 [10]) | Activity (MIA PaCa-2 [11])
11 | Dose-dependent effect | 20 | 3.82 | CC(C)=CCC/C(C)=C/CC/C(C)=C/CSC[C@H](NC(=O)CCCCCN1CCN(C)CC1)C(=O)N1CCCC1 | 3.2 | Dose-dependent effect | Dose-dependent effect | 6 | – | – | – | – | –
12 | Dose-dependent effect | 17.6 | 5.44 | CC(C)=CCC/C(C)=C/CC/C(C)=C/CSC[C@H](NC(=O)CCCCCN1CCN(C)CC1)C(=O)NC1CCCCCC1 | 6.2 | Dose-dependent effect | Dose-dependent effect | 2.7 | – | – | – | – | –
13 | Dose-dependent effect | 15.2 | 5.88 | CC(C)=CCC/C(C)=C/CC/C(C)=C/CSC[C@H](NC(=O)CCCCCN1CCN(C)CC1)C(=O)NC1CCCCCCC1 | 7.5 | Dose-dependent effect | Dose-dependent effect | 2.5 | – | – | Active | Active | inactive
14 | Dose-dependent effect | 11.2 | 4.48 | CC(C)=CCC/C(C)=C/CC/C(C)=C/CSC[C@H](NC(=O)CCCCCN1CCCC1)C(=O)NC1CCCCC1 | 12.7 | Dose-dependent effect | Dose-dependent effect | 5.6 | – | – | – | – | –
15 | Dose-dependent effect | 11 | 3.76 | CC(C)=CCC/C(C)=C/CC/C(C)=C/CSC[C@H](NC(=O)CCCCCN1CCCC1)C(=O)N1CCCCC1 | 8.7 | Dose-dependent effect | Dose-dependent effect | 12.4 | – | – | – | – | –
16 | Dose-dependent effect | 10.1 | 4.55 | CC(C)=CCC/C(C)=C/CC/C(C)=C/CSC[C@H](NC(=O)CCCCCN1CCN(C)CC1)C(=O)NC1CCCC1 | > 20 | Dose-dependent effect | Dose-dependent effect | 10.9 | – | – | – | – | –
